# From ChEMBL document CHEMBL1212756, “Klebsiella pneumoniae AcrAB efflux pump contributes to antimicrobial resistance and virulence” (2010)
# Active and inactive are the calls of the source. The calls are words filed in the database; no cut-off is given here.
# What was measured:
# Klebsiella pneumoniae [1] = test: Antimicrobial activity against rifampin resistant Klebsiella pneumoniae 52deltaacrB containing isogenic acrB knockout assessed as growth inhibition by Etest method; format: functional
# Summary of the method: (§1)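 MICs were read from Etest strips following the manufacturer's instructions. The parent strain is a spontaneous rifampin-resistant mutant of clinical isolate 52145 (serotype O1:K2), grown in LB at 37°C. The acrB and acrR knockouts were made from it by insertion-duplication via homologous recombination with plasmid pFS100.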
# Klebsiella pneumoniae [2] = test: Antimicrobial activity against rifampin resistant Klebsiella pneumoniae 52145R assessed as growth inhibition by Etest method; format: functional; summary of the method: as §1
# Klebsiella pneumoniae [3] = test: Antimicrobial activity against rifampin resistant Klebsiella pneumoniae 52deltaacrR containing isogenic acrR knockout assessed as growth inhibition by Etest method; format: functional; summary of the method: as §1
# Klebsiella pneumoniae [4] = test: Antimicrobial activity against rifampin resistant Klebsiella pneumoniae 52145R assessed as growth inhibition at 0.1 ug/ml in presence of 50 uM uncoupler CCCP and glucose by Etest method; format: functional, organism-based
# Summary of the method: (§2)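 Exponential-phase LB cultures (37°C) were harvested and resuspended at ca. 2.1 x 10^5 CFU/ml in 1% tryptone-PBS, pH 7.4. They were exposed to polymyxin B 0.1 µg/ml for 30 min at 37°C, either alone, after de-energizing with 50 µM CCCP, or with 0.4% glucose. Colony counts are given as % of unexposed cells, in duplicate on at least three occasions.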
# Klebsiella pneumoniae [5] = test: Antimicrobial activity against rifampin resistant Klebsiella pneumoniae 52145R assessed as growth inhibition at 0.1 ug/ml in presence of 50 uM uncoupler CCCP by Etest method; format: functional, organism-based; summary of the method: as §2
# Klebsiella pneumoniae [6] = test: Antimicrobial activity against rifampin resistant Klebsiella pneumoniae 52deltaacrB containing isogenic acrB knockout assessed as growth inhibition at 0.1 ug/ml by Etest method; format: functional, organism-based
compound,measurement,setting,value
O=C(O)c1cn(C2CC2)c2cc(N3CCNCC3)c(F)cc2c1=O [CIPROFLOXACIN],MIC,Klebsiella pneumoniae [1],0.008 µg/mL
NC[C@H]1O[C@H](O[C@H]2[C@H](O)[C@@H](O[C@H]3O[C@H](CO)[C@@H](O)[C@H](N)[C@H]3O)[C@H](N)C[C@@H]2N)[C@H](N)C[C@@H]1O [TOBRAMYCIN],MIC,Klebsiella pneumoniae [2],0.25 µg/mL
same,MIC,Klebsiella pneumoniae [1],0.125 µg/mL
same,MIC,Klebsiella pneumoniae [3],0.25 µg/mL
C[C@H]1COc2c(N3CCN(C)CC3)c(F)cc3c(=O)c(C(=O)O)cn1c23.C[C@H]1COc2c(N3CCN(C)CC3)c(F)cc3c(=O)c(C(=O)O)cn1c23.O [LEVOFLOXACIN],MIC,Klebsiella pneumoniae [2],0.09 µg/mL
same,MIC,Klebsiella pneumoniae [1],0.006 µg/mL
same,MIC,Klebsiella pneumoniae [3],0.19 µg/mL
O=C(N[C@H](CO)[C@H](O)c1ccc([N+](=O)[O-])cc1)C(Cl)Cl [CHLORAMPHENICOL],MIC,Klebsiella pneumoniae [2],2 µg/mL
same,MIC,Klebsiella pneumoniae [1],1 µg/mL
same,MIC,Klebsiella pneumoniae [3],4 µg/mL
C[C@@H](O)[C@H]1C(=O)N2C(C(=O)O)=C(S[C@@H]3CN[C@H](C(=O)Nc4cccc(C(=O)O)c4)C3)[C@H](C)[C@H]12,MIC,Klebsiella pneumoniae [2],0.012 µg/mL
same,MIC,Klebsiella pneumoniae [1],0.012 µg/mL
same,MIC,Klebsiella pneumoniae [3],0.012 µg/mL
CCn1cc(C(=O)O)c(=O)c2ccc(C)nc21 [NALIDIXIC ACID],MIC,Klebsiella pneumoniae [2],4 µg/mL
same,MIC,Klebsiella pneumoniae [1],0.5 µg/mL
same,MIC,Klebsiella pneumoniae [3],8 µg/mL
CN(C)[C@@H]1C(O)=C(C(N)=O)C(=O)[C@@]2(O)C(O)=C3C(=O)c4c(O)cccc4[C@@](C)(O)[C@H]3C[C@@H]12 [TETRACYCLINE],MIC,Klebsiella pneumoniae [2],2 µg/mL
same,MIC,Klebsiella pneumoniae [1],0.25 µg/mL
same,MIC,Klebsiella pneumoniae [3],4 µg/mL
CC[C@H]1OC(=O)[C@H](C)[C@@H](O[C@H]2C[C@@](C)(OC)[C@@H](O)[C@H](C)O2)[C@H](C)[C@@H](O[C@@H]2O[C@H](C)C[C@H](N(C)C)[C@H]2O)[C@](C)(O)C[C@@H](C)C(=O)[C@H](C)[C@@H](O)[C@]1(C)O [ERYTHROMYCIN],MIC,Klebsiella pneumoniae [2],32 µg/mL
same,MIC,Klebsiella pneumoniae [1],8 µg/mL
same,MIC,Klebsiella pneumoniae [3],32 µg/mL
GENTAMICIN,MIC,Klebsiella pneumoniae [2],0.25 µg/mL
same,MIC,Klebsiella pneumoniae [1],0.06 µg/mL
same,MIC,Klebsiella pneumoniae [3],0.25 µg/mL
CO/N=C(\C(=O)N[C@@H]1C(=O)N2C(C(=O)O)=C(COC(C)=O)CS[C@H]12)c1csc(N)n1 [CEFOTAXIME],MIC,Klebsiella pneumoniae [2],0.125 µg/mL
same,MIC,Klebsiella pneumoniae [1],0.06 µg/mL
same,MIC,Klebsiella pneumoniae [3],4 µg/mL
CO[C@@]1(NC(=O)Cc2cccs2)C(=O)N2C(C(=O)O)=C(COC(N)=O)CS[C@@H]21 [CEFOXITIN],MIC,Klebsiella pneumoniae [2],8 µg/mL
same,MIC,Klebsiella pneumoniae [1],4 µg/mL
same,MIC,Klebsiella pneumoniae [3],32 µg/mL
POLYMYXIN B,growth inhibition (GI),Klebsiella pneumoniae [4],inactive
same,growth inhibition (GI),Klebsiella pneumoniae [5],Active
same,growth inhibition (GI),Klebsiella pneumoniae [6],Active
C[C@@H](O)[C@H]1C(=O)N2C(C(=O)O)=C(S[C@@H]3CN[C@H](C(=O)N(C)C)C3)[C@H](C)[C@H]12 [MEROPENEM],MIC,Klebsiella pneumoniae [2],0.03 µg/mL
same,MIC,Klebsiella pneumoniae [1],0.03 µg/mL
same,MIC,Klebsiella pneumoniae [3],0.03 µg/mL
C[C@@H](O)[C@H]1C(=O)N2C(C(=O)O)=C(SCCNC=N)C[C@H]12 [IMIPENEM ANHYDROUS],MIC,Klebsiella pneumoniae [2],0.125 µg/mL
same,MIC,Klebsiella pneumoniae [1],0.125 µg/mL
same,MIC,Klebsiella pneumoniae [3],0.125 µg/mL
